Source: PubChem (several laboratories)
TAG inh = reduces triacylglycerol accumulation in H9c2 cells; Nile Red lipid (TAG) fluorescence; cells loaded with 200 µM oleic acid; inhibition, % at 12.5 µM; 230,000 tested, 0.66% active;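 active = pattern-corrected inhibition of lipid staining of at least 50% with the nuclear-stain viability signal not falling by more than 50%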;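 also: 0% = DMSO wells and 100% = triacsin C control wells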
SR-BI DiI inh = mouse SR-BI HDL lipid transfer inhibition. Q61009. ldlA[mSR-BI] CHO cells, DiI-HDL uptake fluorescence, 3 h. inhibition, % at 12.5 µM. 320,000 tested, 0.96% active;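 active = mean replicate inhibition of at least 70% and a set share of replicates each scoring 70 or more; inconclusive = meets just one of the two criteria; inactive = fails both criteria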;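 also: 0% = median of neutral control wells and 100% = median of positive control wells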
Target sequence (Q61009 whole entry, looked up): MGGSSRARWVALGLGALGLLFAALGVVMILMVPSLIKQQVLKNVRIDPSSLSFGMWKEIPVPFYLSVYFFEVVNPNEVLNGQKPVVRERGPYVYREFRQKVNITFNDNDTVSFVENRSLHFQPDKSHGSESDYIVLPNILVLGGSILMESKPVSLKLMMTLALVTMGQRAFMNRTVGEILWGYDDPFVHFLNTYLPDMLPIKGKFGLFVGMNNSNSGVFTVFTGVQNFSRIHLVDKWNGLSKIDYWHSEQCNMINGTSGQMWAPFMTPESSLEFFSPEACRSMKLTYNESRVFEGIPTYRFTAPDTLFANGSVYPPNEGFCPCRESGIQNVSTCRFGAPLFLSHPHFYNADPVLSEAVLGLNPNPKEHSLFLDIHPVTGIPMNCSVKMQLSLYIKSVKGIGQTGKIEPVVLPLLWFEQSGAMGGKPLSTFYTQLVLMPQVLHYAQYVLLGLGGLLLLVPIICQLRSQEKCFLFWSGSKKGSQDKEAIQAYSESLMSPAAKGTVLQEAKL
Bfl-1 A1 inh = inhibitors of the anti-apoptotic protein A1, read as caspase activation | AID 2462 | MEF A1-2A-BIM cells, Caspase-Glo 3/7 luminescence, 3 h; percent of clofoctol response, vehicle zero | caspase activation, % (concentration not given with the values) | 330,000 tested, 0.066% active;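 active = over half of replicate activation scores above 10%, or exactly half above 10 with the replicate mean above 10; inconclusive = replicate mean below 10 yet half the replicates above 10; inactive = over half of replicates below 10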
Vif imaging = inhibitors of HIV Vif; AID 602346; HEK293T cells, Vif self-association by quenched fluorescence, imaging, 24 h; 340,000 tested, 0.35% active; inhibition, % at 7.49 µM; in the data active = inhibition above about 50%, passing the limit was not always enough; inconclusive = no clear call, values can overlap the other calls; inactive = below about 31%
SR-BI uptake up = SR-BI HDL lipid transfer activation; CHO ldlA[mSR-BI] cells, DiI-HDL uptake fluorescence, 3 h; 100 = double the neutral-control signal; activation, % at 12.5 µM; 320,000 tested, 0.096% active; AID 504775;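 active = mean replicate activation of at least 60% and every replicate at or above 60%; inconclusive = mean or all-replicate condition met, but not both; inactive = mean below 60% and not all replicates reaching 60%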;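 also: 0% = median plate neutral-control signal and 100% = twice that signal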
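Test system: SR-BI-overexpressing, LDLR-lacking CHO cells; Medium: Ham's F12 with 0.5% BSA, HEPES 25 mM, pH 7.4; Schedule: 3 h, 37 °C; Technique: bottom-read fluorescence, 550/595 nm.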
Starred values were filed as active, the others as inactive. In the library only some 1.6% were active in any assay of this set; here they are far more common.

How did Cc1cc(C)cc(-n2c(C)cc(/C=N\NC(=O)COc3cccc4cccnc34)c2C)c1 do in these assays?
TAG inh: -12; SR-BI DiI inh: 76*; Bfl-1 A1 inh: 0; Vif imaging: -14; SR-BI uptake up: -76

What do the screens show for `CN(C)CCCN(C(=O)c1cc(-c2cccs2)nc2ccccc12)c1nc2ccc(F)cc2s1`?
TAG inh: 60*; SR-BI DiI inh: -2; Bfl-1 A1 inh: 0; Vif imaging: 4; SR-BI uptake up: 2

Results for COc1ccc(-c2noc(COC(=O)c3ccco3)n2)cc1OC ?
TAG inh: -13; SR-BI DiI inh: -5; Bfl-1 A1 inh: 0; Vif imaging: -7; SR-BI uptake up: 5

Results for O=S(=O)(NC(=NC1CCCCC1)c1ccccc1F)c1ccccc1 ?
SR-BI DiI inh: -9; Bfl-1 A1 inh: -1; Vif imaging: 18; SR-BI uptake up: 9

Results for CC(=O)N1CCN(c2ncnc3ccccc23)CC1 ?
SR-BI DiI inh: 10; Bfl-1 A1 inh: 0; Vif imaging: 7; SR-BI uptake up: -10

How did Cn1c(-c2ccccc2)c(/C=N/NC(=O)c2cccnc2)c2ccccc21 do in these assays?
TAG inh: 4; SR-BI DiI inh: 41; Bfl-1 A1 inh: 1; Vif imaging: 6; SR-BI uptake up: -41

What do the screens show for `CC1CC(C)CN(CC(O)COCc2ccccc2F)C1` (configuration not stated)?
SR-BI DiI inh: 1; Bfl-1 A1 inh: 1; Vif imaging: 3; SR-BI uptake up: -1

Results for Cc1c(NC(=O)N(C)c2ccccc2)c(=O)n(-c2ccccc2)n1C ?
SR-BI DiI inh: 4; Bfl-1 A1 inh: 0; Vif imaging: 0; SR-BI uptake up: -4

How did COc1ccccc1-c1cc(C(F)(F)F)nc(N2CCCC2)n1 do in these assays?
TAG inh: 20; SR-BI DiI inh: 27; Bfl-1 A1 inh: 0; Vif imaging: -5; SR-BI uptake up: -27

What do the screens show for `COc1ccc2c(C)c(Cl)c(=O)oc2c1`?
TAG inh: 8; SR-BI DiI inh: -3; Bfl-1 A1 inh: 0; Vif imaging: 53*; SR-BI uptake up: 3

What do the screens show for `Cc1cccc(-n2c(Cc3cc(=O)[nH]c(=O)[nH]3)nnc2SCC(=O)N2CCc3ccccc32)c1`?
TAG inh: -12; SR-BI DiI inh: -11; Bfl-1 A1 inh: 1; Vif imaging: -3; SR-BI uptake up: 11

How did O=C(N/N=C/C=C\c1ccc([N+](=O)[O-])cc1)c1cccnc1 do in these assays?
TAG inh: 4; Bfl-1 A1 inh: 1; Vif imaging: -1

Results for Cc1oc(-c2ccc(Cl)cc2)nc1CN1CCC(C(=O)NCc2cccnc2)CC1 ?
SR-BI DiI inh: 4; Bfl-1 A1 inh: 0; Vif imaging: 87*; SR-BI uptake up: -4

Results for COCCn1c(=NC(=O)c2ccc(S(=O)(=O)N3CCc4ccccc4C3)cc2)sc2cc(OC)ccc21 ?
SR-BI DiI inh: 72*; Bfl-1 A1 inh: 0; Vif imaging: 2; SR-BI uptake up: -72

What do the screens show for `Cc1ccc(C(=O)NNc2c3ccccc3nc3ccccc23)cc1`?
TAG inh: 4; SR-BI DiI inh: 97*; Bfl-1 A1 inh: 1; Vif imaging: -4; SR-BI uptake up: -97

How did Cc1ccc([N+](=O)[O-])cc1N=Nc1c(-c2ccc([N+](=O)[O-])cc2)[nH]n(C(N)=S)c1=O do in these assays?
TAG inh: 9; SR-BI DiI inh: 80*; Vif imaging: -54; SR-BI uptake up: -80

How did CCCC(=O)Nc1nc(C)c(-c2csc(Nc3ccccc3OC)n2)s1 do in these assays?
TAG inh: 1; SR-BI DiI inh: 40; Bfl-1 A1 inh: -1; Vif imaging: -9; SR-BI uptake up: -40

What do the screens show for `COc1ccc(NC(=O)NNC(=O)c2cc3ccccc3cc2O)cc1`?
SR-BI DiI inh: 96*; Bfl-1 A1 inh: 1; Vif imaging: -1

Results for O=C(CSc1nn(-c2ccc(Cl)cc2)c(=S)s1)N1CCN(C(=O)c2ccco2)CC1 ?
SR-BI DiI inh: 84*; Bfl-1 A1 inh: 0; Vif imaging: 22; SR-BI uptake up: -84

How did COCCn1c(COc2ccccc2)nnc1SCC(N)=O do in these assays?
SR-BI DiI inh: -15; Vif imaging: 60*; SR-BI uptake up: 15

Results for S=c1[nH]nc(-c2cc(-c3ccccc3)n[nH]2)n1/N=C/C(Br)=C/c1ccccc1 ?
TAG inh: 72*; Bfl-1 A1 inh: 0; Vif imaging: 20
